Results from PubChem BioAssay.
Active and inactive are the calls of the source.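 Rule for the calls, unless noted: active = Her2 level under about 52% in both replicate screens, with viability over 70% of control (limit read from the data); inconclusive = Her2 under the limit in one screen only, or viability under 70%; inactive = Her2 level above the set limit.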

Key:
[1] = reducers of endogenous Her2 protein level, primary screen, SKBR3 breast tumor cells, AlphaScreen, ATP viability (AID 461); conditions: 18-24 h, measured here: SKBR3 viability, ATP luminescence, at 10 µM;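 for Her2 level: lower value means less Her2 protein in the cells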;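 for viability: percent of carrier control wells set as 100% viability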
[2] = biological target: Receptor tyrosine-protein kinase erbB-2 (Homo sapiens) (UniProt P04626); experiment: as above; conditions: 18-24 h, at 10 µM, stronger effect = lower value
[3] = SK-BR-3 cell growth inhibitors, pilot screen, 24 h, human (AID 572;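 active = viability at or below 10% of carrier control in both of two separate runs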;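 note: compound exposure lasted between 18 and 24 h rather than exactly 24 h; 100% = carrier-treated control wells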); conditions: SK-BR-3 viability, CellTiter-Glo luminescence, at 10 µM, stronger effect = lower value
[4] = HUVEC growth inhibition – cell-based, human, primary screen (AID 575;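 active = viability at or below 30% in both replicate assays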;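 note: 100% = median of untreated cell wells with 0.1% DMSO on each plate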); conditions: HUVEC proliferation, CellTiter-Glo luminescence, 72 h; at 10 µM; stronger effect = lower value
Outline: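 Assay system: primary human umbilical vein endothelial cells / Buffer or medium: endothelial basal medium with 2% FBS plus growth supplements / Compound dosing: one dose, 10 µM final, 0.1% DMSO / Timing: 72 h treatment at 37 °C / Signal: CTG luminescence / Benchmarks: 32 DMSO-only cell-control wells (high), 32 MePR drug-control wells (low) per plate / Plate: collagen-coated 384-well format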

[5] = growth inhibitors of H69AR lung tumor, primary screen, human, duplicate replicates (AID 580;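 active = viability at or under a set limit in both replicates, limit being median viability minus 3 SD, cut at about 48% in these data, passing the limit was not always enough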;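 note: 100% = mean luminescence of untreated wells and 0% = no signal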); conditions: H69AR lung tumor cells viability, ATP luminescence, 72 h; at 10 µM; stronger effect = lower value
[6] = reversal of MRP1-mediated doxorubicin resistance, pilot screen, H69AR cells, doxorubicin co-treatment (AID 601;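 active = viability loss from added drug above about 55%, and viability with drug at most 40%, in both replicates, limit read from the data, passing the limit was not always enough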); conditions: CellTiter-Glo, 72 h, at 10 µM; for differential viability (reversal): stronger effect = higher value
[7] = 384-well plate pilot, post-Golgi transport modulator project, inhibition of yeast transport mutant growth (AID 636; in the data active = inhibition above about 31%); conditions: absorbance 615 nm, about 18 h, stronger effect = higher value
[8] = growth suppression of yeast trafficking mutant, preliminary HTS, modulators of trafficking downstream of Golgi apparatus project, 1536-format plate, OD 615 nm (AID 637; in the data active = inhibition above about 30%); conditions: yeast transport mutant growth, absorbance 615 nm, 18 h; stronger effect = higher value
[9] = H69AR cells + 2 uM doxorubicin, measured here: viability with 2 uM doxorubicin, stronger effect = lower value
[10] = H69AR cells, compound alone cytotoxicity

Chain of Receptor tyrosine-protein kinase erbB-2 (Homo sapiens) (P04626 whole entry, looked up): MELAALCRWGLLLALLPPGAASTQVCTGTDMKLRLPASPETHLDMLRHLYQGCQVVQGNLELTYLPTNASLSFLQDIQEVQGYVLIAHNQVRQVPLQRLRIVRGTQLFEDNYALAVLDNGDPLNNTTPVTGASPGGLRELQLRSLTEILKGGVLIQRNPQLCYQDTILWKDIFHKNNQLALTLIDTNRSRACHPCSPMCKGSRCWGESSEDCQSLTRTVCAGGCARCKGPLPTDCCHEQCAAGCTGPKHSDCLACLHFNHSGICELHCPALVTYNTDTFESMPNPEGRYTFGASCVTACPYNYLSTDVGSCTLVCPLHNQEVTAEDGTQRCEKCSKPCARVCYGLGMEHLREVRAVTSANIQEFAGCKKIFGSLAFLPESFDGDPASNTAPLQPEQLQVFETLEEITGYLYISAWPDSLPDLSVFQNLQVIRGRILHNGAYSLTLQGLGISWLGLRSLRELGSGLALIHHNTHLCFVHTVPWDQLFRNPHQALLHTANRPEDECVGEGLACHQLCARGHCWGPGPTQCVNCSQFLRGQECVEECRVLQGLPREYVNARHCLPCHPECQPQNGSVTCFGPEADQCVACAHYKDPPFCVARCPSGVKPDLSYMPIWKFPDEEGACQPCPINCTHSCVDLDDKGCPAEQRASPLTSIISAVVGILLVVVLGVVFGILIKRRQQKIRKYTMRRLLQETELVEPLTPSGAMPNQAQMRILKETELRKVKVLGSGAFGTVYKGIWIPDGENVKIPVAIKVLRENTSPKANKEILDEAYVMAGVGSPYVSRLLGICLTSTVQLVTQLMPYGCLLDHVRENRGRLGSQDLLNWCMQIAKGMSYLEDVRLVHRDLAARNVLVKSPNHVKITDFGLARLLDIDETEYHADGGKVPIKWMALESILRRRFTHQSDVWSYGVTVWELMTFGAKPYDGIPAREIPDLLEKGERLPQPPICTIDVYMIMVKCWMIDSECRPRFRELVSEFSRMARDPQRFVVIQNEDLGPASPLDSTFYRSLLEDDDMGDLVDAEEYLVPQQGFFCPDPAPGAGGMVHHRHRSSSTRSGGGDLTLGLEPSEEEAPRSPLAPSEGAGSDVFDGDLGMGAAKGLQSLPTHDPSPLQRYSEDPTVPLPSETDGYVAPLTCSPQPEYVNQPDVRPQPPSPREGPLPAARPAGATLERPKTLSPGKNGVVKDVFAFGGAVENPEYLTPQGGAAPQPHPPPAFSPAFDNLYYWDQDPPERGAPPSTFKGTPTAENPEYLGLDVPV

Structure (SMILES)	viability [1]	Her2 level [2]	viability [3]	viability [4]	viability [5]	differential viability (reversal) ([6]; H69AR cells + 2 uM doxorubicin)	viability [6, 9]	viability [6, 10]	inhibition [7]	inhibition [8]
COCCn1nnnc1C(c1ccc(OC)cc1)N1CCN(c2ccccc2F)CC1 (stereo not given)	100%	101% (inactive)	100% (inactive)	107% (inactive)	89.7% (inactive)	9.91% (inactive)	79.8%	89.7%	-2.6% (inactive)	-2.06% (inactive)
COc1ccc(-c2[nH]nc3c2C(c2ccccc2OC(=O)N2CCOCC2)C(C#N)=C(N)O3)cc1 (stereo not given)	120%	85.5% (inactive)	120% (inactive)	96.2% (inactive)	88.9% (inactive)	1.89% (inactive)	87%	88.9%	-1.58% (inactive)	-1.45% (inactive)
Clc1ccccc1OCc1nn2c(-c3ccncc3)nnc2s1	114%	75.5% (inactive)	114% (inactive)	78.6% (inactive)	98.2% (inactive)	5.55% (inactive)	92.7%	98.2%	-5.95% (inactive)	2.67% (inactive)
CCOc1ccccc1N1CCN(c2nc(N)c(C#N)c(CC#N)c2C#N)CC1	108%	74.5% (inactive)	108% (inactive)	70.7% (inactive)	61.7% (inactive)	-22.8% (inactive)	84.5%	61.7%	-4.34% (inactive)	5.64% (inactive)
COC(=O)C1=C(N)Oc2cc(C)[nH]c(=O)c2C1c1ccncc1 (stereo not given)	132%	106% (inactive)	132% (inactive)	94.4% (inactive)	94.7% (inactive)	7.35% (inactive)	87.3%	94.7%	-0.79% (inactive)	5% (inactive)
Cc1cc(NC(=O)c2ccccc2Oc2ccccc2)no1	97%	92.5% (inactive)	97% (inactive)	93.5% (inactive)	110% (inactive)	16.8% (inactive)	93.5%	110%	-5.33% (inactive)	2.42% (inactive)
O=C(NCCCn1ccnc1)c1csc2ccccc12	84.5%	89.5% (inactive)	84.5% (inactive)	95.4% (inactive)	97.5% (inactive)	11.9% (inactive)	85.6%	97.5%	-3.03% (inactive)	3.67% (inactive)
CCOC(=O)N1CCN(c2c(NCC3CCN(Cc4cccc(C)c4)CC3)c(=O)c2=O)CC1	102%	89.5% (inactive)	102% (inactive)	81.7% (inactive)	107% (inactive)	15% (inactive)	92.2%	107%	-2% (inactive)	2.95% (inactive)
O=C(Nc1ccc(N2C(=O)C3C4C=CC(C4)C3C2=O)cc1)Nc1cccnc1 (stereo not given)	108%	83% (inactive)	108% (inactive)	75.3% (inactive)	86% (inactive)	-0.065% (inactive)	86.1%	86%	-3.29% (inactive)	-1.33% (inactive)
CCOCC(=O)Nc1sc2c(c1C(=O)OCC)CCCC2	89%	89.5% (inactive)	89% (inactive)	54% (inactive)	90.5% (inactive)	-4.83% (inactive)	95.3%	90.5%	0.13% (inactive)	1.64% (inactive)
CSc1nc2c(ccc3ccccc32)o1	114%	83.5% (inactive)	114% (inactive)	92.4% (inactive)	90.7% (inactive)	2.83% (inactive)	87.9%	90.7%	-1.32% (inactive)	6.94% (inactive)
Cc1ccc(S(=O)(=O)Cn2nnnc2CN(Cc2ccco2)CC2CCCO2)cc1 (stereo not given)	90%	96.5% (inactive)	90% (inactive)	110% (inactive)	83.3% (inactive)	-0.665% (inactive)	84%	83.3%	-2.53% (inactive)	44.8% (active)
CC(C)(C)c1ccc(C(=O)Nc2cnccn2)cc1	79.5%	114% (inactive)	79.5% (inactive)	98.1% (inactive)	100% (inactive)	18.8% (inactive)	81.5%	100%	-4.87% (inactive)	0.67% (inactive)
O=C(CN1C(=O)CCSc2ccccc21)Nc1ccc(F)cc1	94%	112% (inactive)	94% (inactive)	97.6% (inactive)	98.5% (inactive)	1.06% (inactive)	97.5%	98.5%	3.29% (inactive)	0.16% (inactive)
